Source: ChEMBL document CHEMBL1147076, “Antitumor activity of MLN8054, an orally active small-molecule inhibitor of Aurora A kinase” (Proc Natl Acad Sci U S A, 2007)

What was measured:
[1] = molecular target: Calcium/calmodulin-dependent protein kinase type II subunit delta (Homo sapiens) (UniProt Q13557); assay: Activity of human CaMK2delta kinase at 1 uM
Procedure, shortened: (§1)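 Single-point kinase profiling: each kinase in a 226-kinase panel tested with compound at 1 μM and ATP at 10 μM in every assay, run by an external screening service.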

[2] = molecular target: Proto-oncogene tyrosine-protein kinase ROS (Homo sapiens) (UniProt P08922); assay: Activity of human Ros kinase at 1 uM
Procedure, shortened: (§2)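 Single-point screen in a 226-kinase panel run by an outside service. Test compound at 1 μM with ATP at 10 μM in every assay. Other assay conditions are not given.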

[3] = molecular target: Serine/threonine-protein kinase Sgk2 (Homo sapiens) (UniProt Q9HBY8); assay: Activity of human SGK2 kinase at 1 uM; procedure, shortened: as §2
[4] = molecular target: Protein kinase C beta type (Homo sapiens) (UniProt P05771); assay: Activity of human PKC-beta-1 kinase at 1 uM; procedure, shortened: as §2
[5] = Inhibition of PKA by radioactive flashplate assay
[6] = molecular target: Tyrosine-protein kinase Fes/Fps (Homo sapiens) (UniProt P07332); assay: Activity of human Fes kinase at 1 uM; procedure, shortened: as §1
[7] = molecular target: Serine/threonine-protein kinase PAK 3 (Homo sapiens) (UniProt O75914); assay: Activity of human PAK3 kinase at 1 uM; procedure, shortened: as §2
[8] = molecular target: Tyrosine-protein kinase Lyn (Homo sapiens) (UniProt P07948); assay: Activity of human Lyn kinase at 1 uM; procedure, shortened: as §1
[9] = molecular target: Homeodomain-interacting protein kinase 2 (Homo sapiens) (UniProt Q9H2X6); assay: Activity of human HIPK2 kinase at 1 uM; procedure, shortened: as §1
[10] = molecular target: cGMP-dependent protein kinase 1 (Homo sapiens) (UniProt Q13976); assay: Activity of human PKG1-beta kinase at 1 uM; procedure, shortened: as §1
PC-3 [11] = assay: Cell cycle arrest in human PC3 cells by accumulation at S phase at 1 uM after 24 hrs by flow cytometry relative to control; format: functional
Procedure, shortened: (§3)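 DNA content profiles by flow cytometry of PC-3 prostate tumor cells exposed to drug diluted in DMSO for 24 or 48 h. Phase distribution was compared with DMSO-treated control cells.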

[12] = molecular target: Ephrin type-A receptor 1 (Homo sapiens) (UniProt P21709); assay: Activity of human EphA1 kinase at 1 uM; procedure, shortened: as §1
[13] = molecular target: Protein kinase C iota type (Homo sapiens) (UniProt P41743); assay: Activity of human PKCiota kinase at 1 uM; procedure, shortened: as §1
[14] = molecular target: Tyrosine-protein kinase JAK2 (Homo sapiens) (UniProt O60674); assay: Activity of human JAK2 kinase at 1 uM
PC-3 [15] = assay: Cell cycle arrest in human PC3 cells by accumulation at G2/M phase at 1 uM after 24 hrs by flow cytometry relative to control; format: functional; procedure, shortened: as §3
[16] = molecular target: Fibroblast growth factor receptor 1 (Homo sapiens) (UniProt P11362); assay: Activity of human FGFR1 kinase at 1 uM; procedure, shortened: as §1
[17] = molecular target: Serine/threonine-protein kinase PAK 5 (Homo sapiens) (UniProt Q9P286); assay: Activity of human PAK5 kinase at 1 uM; procedure, shortened: as §2
[18] = molecular target: Serine/threonine-protein kinase DCLK2 (Homo sapiens) (UniProt Q8N568); assay: Activity of human DCAMKL2 kinase at 1 uM; procedure, shortened: as §1
[19] = molecular target: Dual specificity mitogen-activated protein kinase kinase 1 (Homo sapiens) (UniProt Q02750); assay: Activity of human MEK1 kinase at 1 uM
[20] = molecular target: Protein kinase C delta type (Homo sapiens) (UniProt Q05655); assay: Activity of human PKCdelta kinase at 1 uM; procedure, shortened: as §1
[21] = molecular target: Phosphorylase b kinase gamma catalytic chain, liver/testis isoform (Homo sapiens) (UniProt P15735); assay: Activity of human PhKgamma2 kinase at 1 uM; procedure, shortened: as §2
[22] = molecular target: Casein kinase I isoform delta (Homo sapiens) (UniProt P48730); assay: Activity of human CK1delta kinase at 1 uM; procedure, shortened: as §1
[23] = molecular target: SRSF protein kinase 2 (Homo sapiens) (UniProt P78362); assay: Activity of human SRPK2 kinase at 1 uM; procedure, shortened: as §2
[24] = molecular target: Eukaryotic elongation factor 2 kinase (Homo sapiens) (UniProt O00418); assay: Activity of human eEF-2K kinase at 1 uM
Procedure, shortened: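 Single-concentration screen across a 226-kinase panel run by an outside provider; test compound at 1 μM with 10 μM ATP in every assay. Other conditions not detailed.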

[25] = molecular target: Ephrin type-B receptor 3 (Homo sapiens) (UniProt P54753); assay: Activity of human EphB3 kinase at 1 uM

Tyrosine-protein kinase JAK2 (Homo sapiens), sequence (O60674 whole entry): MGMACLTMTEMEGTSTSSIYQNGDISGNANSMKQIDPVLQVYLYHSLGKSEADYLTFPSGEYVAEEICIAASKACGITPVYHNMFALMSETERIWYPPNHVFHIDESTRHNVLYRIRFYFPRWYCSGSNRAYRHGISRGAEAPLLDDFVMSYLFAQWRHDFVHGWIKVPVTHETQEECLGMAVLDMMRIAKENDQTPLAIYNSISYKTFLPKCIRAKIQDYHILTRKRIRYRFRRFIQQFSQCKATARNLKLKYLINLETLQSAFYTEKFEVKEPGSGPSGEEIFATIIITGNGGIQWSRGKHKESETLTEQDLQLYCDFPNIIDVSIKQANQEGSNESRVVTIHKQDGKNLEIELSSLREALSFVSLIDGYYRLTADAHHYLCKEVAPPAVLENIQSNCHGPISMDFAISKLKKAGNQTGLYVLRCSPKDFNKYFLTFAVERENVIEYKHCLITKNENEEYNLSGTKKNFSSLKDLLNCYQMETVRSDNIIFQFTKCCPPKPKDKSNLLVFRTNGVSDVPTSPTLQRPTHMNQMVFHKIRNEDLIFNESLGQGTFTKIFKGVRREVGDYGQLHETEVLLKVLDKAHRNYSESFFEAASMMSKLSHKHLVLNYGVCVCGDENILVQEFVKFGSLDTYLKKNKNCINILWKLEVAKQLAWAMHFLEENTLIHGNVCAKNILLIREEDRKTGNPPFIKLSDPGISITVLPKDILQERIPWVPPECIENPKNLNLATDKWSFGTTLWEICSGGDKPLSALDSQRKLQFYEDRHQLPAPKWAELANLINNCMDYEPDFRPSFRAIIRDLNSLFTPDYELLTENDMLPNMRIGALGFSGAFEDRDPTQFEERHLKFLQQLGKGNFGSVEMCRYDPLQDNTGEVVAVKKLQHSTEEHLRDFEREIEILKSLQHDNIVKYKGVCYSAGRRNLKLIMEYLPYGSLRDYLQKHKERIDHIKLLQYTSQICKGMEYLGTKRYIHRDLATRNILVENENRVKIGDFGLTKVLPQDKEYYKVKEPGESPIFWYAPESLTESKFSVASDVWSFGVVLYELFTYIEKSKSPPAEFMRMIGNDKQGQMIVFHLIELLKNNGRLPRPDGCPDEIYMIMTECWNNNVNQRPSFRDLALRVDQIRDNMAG
Proto-oncogene tyrosine-protein kinase ROS (Homo sapiens), sequence (P08922 whole entry): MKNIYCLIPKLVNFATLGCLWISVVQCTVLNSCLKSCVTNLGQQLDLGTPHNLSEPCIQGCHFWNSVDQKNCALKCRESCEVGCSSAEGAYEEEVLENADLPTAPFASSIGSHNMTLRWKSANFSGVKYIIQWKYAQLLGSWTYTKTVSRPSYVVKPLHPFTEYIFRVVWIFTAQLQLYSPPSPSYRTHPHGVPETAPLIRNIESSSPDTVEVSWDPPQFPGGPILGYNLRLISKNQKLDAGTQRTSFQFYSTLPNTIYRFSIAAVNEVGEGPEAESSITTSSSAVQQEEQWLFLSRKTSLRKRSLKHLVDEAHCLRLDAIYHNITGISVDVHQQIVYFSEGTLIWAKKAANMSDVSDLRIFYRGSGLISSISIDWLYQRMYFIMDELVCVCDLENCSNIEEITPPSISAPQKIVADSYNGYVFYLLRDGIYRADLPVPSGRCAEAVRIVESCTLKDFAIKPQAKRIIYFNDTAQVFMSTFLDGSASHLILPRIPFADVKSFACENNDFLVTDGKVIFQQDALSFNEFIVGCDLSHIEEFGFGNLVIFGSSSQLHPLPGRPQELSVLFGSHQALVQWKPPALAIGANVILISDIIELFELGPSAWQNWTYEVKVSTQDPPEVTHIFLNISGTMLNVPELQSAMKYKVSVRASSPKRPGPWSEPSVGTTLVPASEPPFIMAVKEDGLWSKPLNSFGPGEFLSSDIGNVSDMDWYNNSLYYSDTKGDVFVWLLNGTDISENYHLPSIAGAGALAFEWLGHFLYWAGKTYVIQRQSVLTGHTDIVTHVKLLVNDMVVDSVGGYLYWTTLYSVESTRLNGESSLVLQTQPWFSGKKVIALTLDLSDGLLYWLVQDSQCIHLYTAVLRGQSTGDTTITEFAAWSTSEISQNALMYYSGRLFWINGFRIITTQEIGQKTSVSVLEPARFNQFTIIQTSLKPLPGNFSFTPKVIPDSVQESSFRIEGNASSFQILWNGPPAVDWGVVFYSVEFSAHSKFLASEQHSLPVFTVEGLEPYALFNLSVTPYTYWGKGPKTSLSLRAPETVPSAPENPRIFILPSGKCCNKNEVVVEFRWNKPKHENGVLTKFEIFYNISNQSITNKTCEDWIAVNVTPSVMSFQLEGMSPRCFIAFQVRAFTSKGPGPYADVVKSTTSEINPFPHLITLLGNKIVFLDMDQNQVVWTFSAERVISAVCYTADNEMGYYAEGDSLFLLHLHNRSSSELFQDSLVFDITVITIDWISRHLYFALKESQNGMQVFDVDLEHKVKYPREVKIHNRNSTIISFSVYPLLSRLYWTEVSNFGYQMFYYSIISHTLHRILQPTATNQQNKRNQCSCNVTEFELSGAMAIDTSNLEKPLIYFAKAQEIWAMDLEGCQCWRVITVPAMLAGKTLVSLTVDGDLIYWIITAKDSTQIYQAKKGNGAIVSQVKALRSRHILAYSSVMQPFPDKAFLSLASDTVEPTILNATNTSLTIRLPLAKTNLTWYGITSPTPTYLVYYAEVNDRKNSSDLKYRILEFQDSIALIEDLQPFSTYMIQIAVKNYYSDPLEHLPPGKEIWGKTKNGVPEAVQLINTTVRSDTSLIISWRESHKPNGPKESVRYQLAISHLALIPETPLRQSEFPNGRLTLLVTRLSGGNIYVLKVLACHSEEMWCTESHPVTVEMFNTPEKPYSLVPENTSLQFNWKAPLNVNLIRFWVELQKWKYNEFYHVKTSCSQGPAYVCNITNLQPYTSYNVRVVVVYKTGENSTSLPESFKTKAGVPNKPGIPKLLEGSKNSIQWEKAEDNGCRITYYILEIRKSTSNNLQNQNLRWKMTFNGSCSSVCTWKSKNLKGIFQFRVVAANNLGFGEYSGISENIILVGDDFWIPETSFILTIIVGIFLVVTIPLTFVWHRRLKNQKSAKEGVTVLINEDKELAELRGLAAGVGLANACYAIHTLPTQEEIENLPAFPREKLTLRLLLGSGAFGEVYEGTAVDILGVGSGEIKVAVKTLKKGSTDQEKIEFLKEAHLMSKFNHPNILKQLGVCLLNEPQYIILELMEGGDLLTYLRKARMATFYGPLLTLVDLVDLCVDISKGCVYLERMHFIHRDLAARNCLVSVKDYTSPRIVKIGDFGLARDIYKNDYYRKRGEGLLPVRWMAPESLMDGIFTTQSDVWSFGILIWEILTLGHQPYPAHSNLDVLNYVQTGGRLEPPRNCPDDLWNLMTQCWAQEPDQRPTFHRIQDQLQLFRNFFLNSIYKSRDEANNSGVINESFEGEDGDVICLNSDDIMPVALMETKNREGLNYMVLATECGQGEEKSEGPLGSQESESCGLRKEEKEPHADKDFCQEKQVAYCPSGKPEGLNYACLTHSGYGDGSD
Serine/threonine-protein kinase PAK 3 (Homo sapiens), sequence (O75914 whole entry, looked up): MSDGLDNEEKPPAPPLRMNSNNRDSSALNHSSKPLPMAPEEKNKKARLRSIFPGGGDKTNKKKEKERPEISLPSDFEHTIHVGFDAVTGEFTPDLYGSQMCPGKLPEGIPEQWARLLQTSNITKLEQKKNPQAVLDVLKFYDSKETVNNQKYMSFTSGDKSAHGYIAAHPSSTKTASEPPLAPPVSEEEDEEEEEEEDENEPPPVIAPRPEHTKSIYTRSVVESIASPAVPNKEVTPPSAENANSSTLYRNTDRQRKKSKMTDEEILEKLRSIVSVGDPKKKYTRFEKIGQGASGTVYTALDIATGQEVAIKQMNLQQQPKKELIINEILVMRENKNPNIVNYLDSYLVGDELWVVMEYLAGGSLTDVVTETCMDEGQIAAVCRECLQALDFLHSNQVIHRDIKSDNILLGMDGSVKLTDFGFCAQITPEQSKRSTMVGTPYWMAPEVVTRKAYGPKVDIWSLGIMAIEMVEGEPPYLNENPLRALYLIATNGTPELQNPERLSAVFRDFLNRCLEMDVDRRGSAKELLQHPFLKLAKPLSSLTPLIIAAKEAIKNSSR
cGMP-dependent protein kinase 1 (Homo sapiens), sequence (Q13976 whole entry): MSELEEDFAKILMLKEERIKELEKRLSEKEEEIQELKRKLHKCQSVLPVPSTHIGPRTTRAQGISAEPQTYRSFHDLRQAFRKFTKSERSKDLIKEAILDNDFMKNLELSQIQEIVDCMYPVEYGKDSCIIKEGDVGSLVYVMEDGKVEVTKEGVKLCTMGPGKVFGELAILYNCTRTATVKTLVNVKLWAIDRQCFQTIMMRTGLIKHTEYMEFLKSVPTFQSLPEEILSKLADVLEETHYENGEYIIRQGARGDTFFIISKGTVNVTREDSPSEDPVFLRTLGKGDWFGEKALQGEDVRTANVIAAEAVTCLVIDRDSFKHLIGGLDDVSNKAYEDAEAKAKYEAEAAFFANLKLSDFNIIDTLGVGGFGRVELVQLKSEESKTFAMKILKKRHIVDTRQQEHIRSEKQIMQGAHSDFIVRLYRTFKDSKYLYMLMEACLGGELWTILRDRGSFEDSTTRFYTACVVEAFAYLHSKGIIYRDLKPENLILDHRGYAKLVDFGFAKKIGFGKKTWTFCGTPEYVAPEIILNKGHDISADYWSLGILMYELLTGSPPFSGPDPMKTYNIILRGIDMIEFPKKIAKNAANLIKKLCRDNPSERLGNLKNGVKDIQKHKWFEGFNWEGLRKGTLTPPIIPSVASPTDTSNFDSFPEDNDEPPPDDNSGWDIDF
Dual specificity mitogen-activated protein kinase kinase 1 (Homo sapiens), sequence (Q02750 whole entry): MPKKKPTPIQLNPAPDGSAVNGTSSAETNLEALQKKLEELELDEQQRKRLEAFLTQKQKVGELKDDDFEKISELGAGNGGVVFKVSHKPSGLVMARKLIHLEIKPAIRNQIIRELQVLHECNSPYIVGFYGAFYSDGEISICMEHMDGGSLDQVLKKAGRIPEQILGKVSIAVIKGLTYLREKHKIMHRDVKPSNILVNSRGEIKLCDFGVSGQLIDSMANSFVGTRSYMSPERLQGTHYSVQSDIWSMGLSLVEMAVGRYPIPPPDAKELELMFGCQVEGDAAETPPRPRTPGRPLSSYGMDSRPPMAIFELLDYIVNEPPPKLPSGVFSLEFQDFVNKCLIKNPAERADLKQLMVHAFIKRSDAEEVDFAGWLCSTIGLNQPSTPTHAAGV

Activity [1]: 123%
Activity [2]: 88%
Activity [3]: 100%
Activity [4]: 98%
IC50 [5]: 19 µM
Activity [6]: 133%
Activity [7]: 94%
Activity [8]: 46%
Activity [9]: 112%
Activity [10]: 109%
Activity [12]: 29%
Activity [13]: 109%
Activity [14]: 92%
Activity [16]: 43%
Activity [17]: 100%
Activity [18]: 103%
Activity [19]: 110%
Activity [20]: 109%
Activity [21]: 98%
Activity [22]: 129%
Activity [23]: 87%
Activity [24]: 123%
Activity [25]: 95%
SMILES: O=C(O)c1ccc(Nc2ncc3c(n2)-c2ccc(Cl)cc2C(c2c(F)cccc2F)=NC3)cc1 [MLN-8054]
Activity (PC-3 [11]): 14.9%
Activity (PC-3 [15]): 45.4%
